Data published in PubChem BioAssay.
Inconclusive results are not listed.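 How the source made its calls, unless noted: active means viability at or below 27.92% in each of two runs, the all-compound median minus 4 SD; inconclusive means no clear call, values can overlap the other calls; inactive means the rest.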

How the values were obtained:
[1] = OD615 S. cerevisiae growth inhibition, permissive medium, pilot counter-assay, permissive growth control for S. cerevisiae lifespan shortening project (AID 705;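 active means growth inhibition above 25% in both replicates, a cutoff set 3 SD above the mean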); conditions: OD615, 24 h, at 10 µM, active compounds read high
Procedure, shortened: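 System: S. cerevisiae with engineered DeaD lifespan system. Medium: SC raffinose/galactose permissive medium. Doses: single compound dose of 10 µM, 0.25% DMSO final. Schedule: 24 h exposure, 30 °C. Measured by: OD615 turbidity read. Read-out: growth inhibition.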

[2] = Restrictive medium S. cerevisiae growth inhibition, OD615, pilot screen of yeast lifespan reduction project, restrictive growth control (AID 706;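 active means growth inhibition above a set limit, 3 SD over mean compound inhibition, in both replicates, cut at about 43% in these data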;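 further: modified DeaD lifespan yeast strain shifted to restrictive glucose medium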); conditions: OD615, 48 h, at 10 µM, active compounds read high
Procedure, shortened: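 Assay system – genetically modified Saccharomyces cerevisiae, DeaD replicative lifespan assay strain · Medium – CSMM-D glucose medium · Doses – 10 µM compound, 0.25% DMSO · Times – 4 h pre-incubation, 48 h exposure at 30 °C · Signal – optical density at 615 nm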

[3] = viability gain of MRP-1-high H69AR cells under doxorubicin, pilot screen, MRP-1 activator project, CellTiter-Glo, duplicate (AID 807;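 active means viability increase at or above a cutoff of the median across tested compounds plus 3 SD, cut at about 8.5% in these data, passing the limit was not always enough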;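 further: compound pretreatment 18-22 h then 72 h combined with doxorubicin; 0% = doxorubicin alone and 100% = vehicle without doxorubicin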); conditions: H69AR viability with doxorubicin, CellTiter-Glo luminescence; at 10 µM; active compounds read high
[4] = growth suppression of beta-catenin knockout HCT116, pilot screen, human colon tumor cells (AID 823;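 active means cell viability at or below a set limit in both duplicate runs, the limit being the all-compound median minus 4 SD, cut at about 23% in these data, passing the limit was not always enough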;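 further: 0% = wells killed by 20 µM Hyamine and 100% = untreated DMSO cell wells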); conditions: CellTiter-Glo, 60 h, at 10 µM, active compounds read low
[5] = growth suppression of PTEN-deleted HCT116, pilot screen, cell-based, HCT116 clonal line, CellTiter-Glo (AID 824); conditions: 60 h, at 10 µM, active compounds read low;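 further: 0% = 20 µM Hyamine control and 100% = vehicle cell control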
[6] = inhibitors of the yeast RAM network, pilot screen, dse1pr::URA3 reporter, 5-FOA selection (AID 869;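 active means inhibition over a set limit, the all-compound mean plus 3 SD, in both replicate runs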;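 further: 0% = DMSO wells with no growth and 100% = 10 µM 1-NA-PP1 with full growth; RAM network block rescues cells from 5-FOA so hits raise OD615 growth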); conditions: S. cerevisiae dse1pr::URA3 5-FOA growth, OD615, 2 d; at 10 µM; active compounds read high; strain carries analog-sensitive mutant Cbk1 kinase
[7] = RAM signaling pathway blockade in yeast – S. cerevisiae, Pdr1DBD-CYC8 efflux-inhibited sensitized strain, primary screen (AID 1298;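 active means RAM network inhibition above 8.4% in each of two replicates, 3 SD over the compound average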;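 further: 0% = DMSO untreated cells without growth and 100% = 10 µM 1-NA-PP1 full growth; higher means more yeast growth rescued from 5-FOA killing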); conditions: S. cerevisiae cbk1-as DSE1-URA3 strain, 5-FOA growth OD615, 2 d; at 50 µM; active compounds read high

CCc1nnc(NC(=O)c2ccc(OC)cc2OC)s1
inactive: growth inhibition [1] 16.6% | growth inhibition [2] 3.21% | viability increase [3] -1.32% | viability [4] 109% | viability [5] 102% | inhibition [6] 1.68% | RAM network inhibition [7] 2.76%

COc1ccc(CCNC(=O)c2cc3ccccn3n2)c(OC)c1OC
inactive: growth inhibition [1] -3.78% | growth inhibition [2] 7.63% | viability increase [3] -0.02% | viability [4] 112% | viability [5] 106% | inhibition [6] 1.92% | RAM network inhibition [7] -0.2%

O=S(=O)(NCC(c1cccnc1)N1CCN(c2ccc(F)cc2)CC1)c1ccc(F)cc1 (stereo unspecified)
inactive: growth inhibition [1] -0.55% | growth inhibition [2] -0.65% | viability increase [3] -2.52% | viability [4] 87.4% | viability [5] 84.5% | inhibition [6] 4.02% | RAM network inhibition [7] 4.9%

COc1ccc(OCCSc2nnc(-c3ccccc3)n2N)cc1
inactive: growth inhibition [1] -2.49% | growth inhibition [2] -12.7% | viability increase [3] 0.25% | viability [4] 89.8% | viability [5] 92.5% | inhibition [6] 1.27% | RAM network inhibition [7] 5.07%

CCOC(=O)c1c(C)n(C)c2ccc(OCC(N)=O)cc12
inactive: growth inhibition [1] -3.96% | growth inhibition [2] -11% | viability increase [3] -4.45% | viability [4] 100% | viability [5] 99.3% | inhibition [6] 1.96% | RAM network inhibition [7] 6.79%

O=C(O)C1CCCN1S(=O)(=O)c1cc(Cl)ccc1Cl (stereo unspecified)
inactive: growth inhibition [1] -3.73% | growth inhibition [2] -6.05% | viability increase [3] 1.55% | viability [4] 92.5% | viability [5] 102% | inhibition [6] 0.535% | RAM network inhibition [7] 4.12%

O=C(NCc1ccc2c(c1)OCO2)c1ccc(NC(=O)C2CCCO2)cc1 (stereo unspecified)
inactive: growth inhibition [1] -11% | growth inhibition [2] -20.2% | viability increase [3] -2.17% | viability [4] 102% | viability [5] 103% | inhibition [6] 3.76% | RAM network inhibition [7] 4.81%

CCOC(=O)Cn1c(=NC(=O)CSC(C)=O)sc2ccccc21
inactive: growth inhibition [1] 0% | growth inhibition [2] 8.74% | viability increase [3] -4.54% | viability [4] 105% | viability [5] 106% | inhibition [6] 0.465% | RAM network inhibition [7] 4.02%

COc1cccc(C2CC(c3ccc(Cl)cc3Cl)n3nc(N)nc3N2)c1 (stereo unspecified)
inactive: growth inhibition [1] -1.58% | growth inhibition [2] 18.6% | viability increase [3] 4.01% | viability [4] 90.8% | viability [5] 90.8% | inhibition [6] 1.79% | RAM network inhibition [7] 8.01%

CCS(=O)(=O)Nc1cc(-c2nc3cccnc3s2)ccc1C
inactive: growth inhibition [1] -6.48% | growth inhibition [2] 12.5% | viability increase [3] -3.94% | viability [4] 100% | viability [5] 82.8% | inhibition [6] 1.89% | RAM network inhibition [7] 5.32%

c1ccc(Sc2nc(N3CCCCC3)nc(N3CCCCC3)n2)nc1
inactive: growth inhibition [1] 4.63% | growth inhibition [2] -1.59% | viability increase [3] 0.32% | viability [4] 89.3% | viability [5] 86.5% | inhibition [6] 0.735% | RAM network inhibition [7] 4.97%

CC(=O)NCc1nc2ccccc2n1Cc1ccccc1F
inactive: growth inhibition [1] -7.66% | growth inhibition [2] -15.8% | viability increase [3] -0.31% | viability [4] 108% | viability [5] 104% | inhibition [6] 3.39% | RAM network inhibition [7] 2.03%

O=C(CCc1nc2ccccc2[nH]1)N1CCc2ccccc2C1
inactive: growth inhibition [1] -11.6% | growth inhibition [2] -12.5% | viability increase [3] -1.86% | viability [4] 104% | viability [5] 94.8% | inhibition [6] 0.94% | RAM network inhibition [7] 1.76%

CCOc1ccc(C2C(C(=O)NC)=C(C)Nc3nc4ccccc4n32)cc1OC (stereo unspecified)
inactive: growth inhibition [1] -4.37% | growth inhibition [2] -0.94% | viability increase [3] 0.24% | viability [4] 98.8% | viability [5] 103% | inhibition [6] 1.18% | RAM network inhibition [7] 2.01%

O=C(Nc1cc(=O)c2ccccc2o1)N1CCOCC1
inactive: growth inhibition [1] 1.73% | growth inhibition [2] -7.41% | viability increase [3] -2.39% | viability [4] 103% | viability [5] 103% | inhibition [6] 2.6% | RAM network inhibition [7] 1.4%

COc1ccc(C(=O)Nc2nncs2)cc1S(=O)(=O)N1CC(c2ccccc2)CC1=O (stereo unspecified)
inactive: growth inhibition [1] -12.7% | growth inhibition [2] 18% | viability increase [3] 0.31% | viability [4] 101% | viability [5] 87% | inhibition [6] 0.92% | RAM network inhibition [7] 3.31%

CCC(Sc1nccn1C)C(=O)Nc1nnc(C)s1 (stereo unspecified)
inactive: growth inhibition [1] -21.2% | growth inhibition [2] 2.97% | viability increase [3] 5% | viability [4] 101% | viability [5] 94.2% | inhibition [6] 1.58% | RAM network inhibition [7] 1.93%

C=CCc1c(C)nc(SC)nc1Nc1ccc(C(C)=O)cc1
inactive: growth inhibition [1] -6.88% | growth inhibition [2] -6.6% | viability increase [3] -3.83% | viability [4] 83.8% | viability [5] 87.1% | inhibition [6] 1.53% | RAM network inhibition [7] 6.87%

COc1ccc(OC)c(C2NC(=O)NC(C)=C2C(=O)Nc2ccc(C)cc2C)c1 (stereo unspecified)
inactive: growth inhibition [1] -7.68% | growth inhibition [2] 4.14% | viability increase [3] 0.67% | viability [4] 101% | viability [5] 100% | inhibition [6] 1.77% | RAM network inhibition [7] 2.4%

COc1cccc(C2=NOC(C(=O)N3CCN(C(=O)c4ccco4)CC3)C2)c1 (stereo unspecified)
inactive: growth inhibition [1] 5% | growth inhibition [2] -4.4% | viability increase [3] -2.95% | viability [4] 95.6% | viability [5] 95.2% | inhibition [6] -0.3% | RAM network inhibition [7] 0.01%

O=C(Cn1cnc2ccccc2c1=O)N(Cc1ccco1)c1ccc(O)cc1
inactive: growth inhibition [1] -4.45% | growth inhibition [2] -19.6% | viability increase [3] -1.76% | viability [4] 92% | viability [5] 89.8% | inhibition [6] 0.94% | RAM network inhibition [7] -0.26%

CCc1cccc(OCC(=O)Nc2ccc(S(=O)(=O)Nc3onc(C)c3C)cc2)c1
inactive: growth inhibition [1] -13.4% | growth inhibition [2] 8.17% | viability increase [3] -1.89% | viability [4] 98.7% | viability [5] 97% | inhibition [6] -0.085% | RAM network inhibition [7] 1.89%

Cc1cccc(CCNC(=O)C2CCC(CNc3c(N4CCCC4)c(=O)c3=O)CC2)c1 (stereo unspecified)
inactive: growth inhibition [1] -6.65% | growth inhibition [2] -3.19% | viability increase [3] -1.92% | viability [4] 99.4% | viability [5] 91.2% | inhibition [6] 1.26% | RAM network inhibition [7] 4.72%

CCOCCn1c(SCc2cccc(C)c2)nc2c1c(=O)[nH]c(=O)n2C
inactive: growth inhibition [1] -7.34% | growth inhibition [2] 10% | viability increase [3] -5.79% | viability [4] 98% | viability [5] 87.4% | inhibition [6] 0.905% | RAM network inhibition [7] 2.37%

Cn1c(=O)oc2cc(S(=O)(=O)N3CCCC(C(=O)Nc4ccc5c(c4)OCCO5)C3)ccc21 (stereo unspecified)
inactive: growth inhibition [1] -0.19% | growth inhibition [2] -4.89% | viability increase [3] -1.81% | viability [4] 89.5% | viability [5] 90% | inhibition [6] 1.42% | RAM network inhibition [7] 1.66%

N#CCCN1CCN(S(=O)(=O)c2ccc(S(=O)(=O)N3CCCCCC3)cc2)CC1
inactive: growth inhibition [1] 1.57% | growth inhibition [2] -16.9% | viability increase [3] -2.09% | viability [4] 97.4% | viability [5] 94.3% | inhibition [6] 0.525% | RAM network inhibition [7] 11.9%

O=C(NCCn1cc(SCC(=O)N2CCOCC2)c2ccccc21)c1ccccc1
inactive: growth inhibition [1] 1.06% | growth inhibition [2] -5.21% | viability increase [3] 0.4% | viability [4] 97% | viability [5] 99.8% | inhibition [6] -0.225% | RAM network inhibition [7] 0.78%

CCOC(=O)C1=C(C)Nc2nc(C)nn2C1c1ccc(OC)c(OC)c1 (stereo unspecified)
inactive: growth inhibition [1] -6.55% | growth inhibition [2] -3.96% | viability increase [3] -3.45% | viability [4] 99.5% | viability [5] 102% | inhibition [6] 0.77% | RAM network inhibition [7] 0.06%

COc1ccccc1OCC(=O)Nc1ccc(S(=O)(=O)NC(C)=O)cc1
inactive: growth inhibition [1] -17% | growth inhibition [2] -5.72% | viability increase [3] 1.56% | viability [4] 89.2% | viability [5] 103% | inhibition [6] 0.645% | RAM network inhibition [7] 2.08%

CCC(=O)Nc1nc2ccccc2n1CCN1CCOCC1
inactive: growth inhibition [1] -9.48% | growth inhibition [2] -0.375% | viability increase [3] -2.15% | viability [4] 98.6% | viability [5] 99.3% | inhibition [6] -0.285% | RAM network inhibition [7] 5.41%

Cn1c(=O)c2c(SCc3cccnc3)nc(CC(C)(C)C)nc2n(C)c1=O
inactive: growth inhibition [1] 0.2% | growth inhibition [2] -12% | viability increase [3] -6.27% | viability [4] 87.2% | viability [5] 80.9% | inhibition [6] 0.1% | RAM network inhibition [7] 3.24%

O=S(=O)(NCCO)c1cccc2cccnc12
inactive: growth inhibition [1] -8.73% | growth inhibition [2] -10.2% | viability increase [3] -1.21% | viability [4] 94% | viability [5] 85.4% | inhibition [6] 1.24% | RAM network inhibition [7] -0.64%

COC(=O)CN(n1cnnc1)S(=O)(=O)c1ccccc1
inactive: growth inhibition [1] -9.75% | growth inhibition [2] -4.21% | viability increase [3] -0.13% | viability [4] 99% | viability [5] 96.9% | inhibition [6] 1.23% | RAM network inhibition [7] -0.62%
